# Results as given in ChEMBL document CHEMBL5614452, “Synthesis and Optimization of Small Molecule Inhibitors of Prostate Specific Antigen” (ACS Med Chem Lett, 2024).
# Active and inactive are the calls of the source. The rule behind the calls is not given here.
# Experiments:
# [1] = target: T1, Prostate-specific antigen (Homo sapiens) (UniProt P07288); assay: Inhibition of recombinant human semen PSA at 0.000001 to 500 uM using Mu-HSSKLQAMC as substrate preincubated for 15 mins followed by substrate addition by fluorescence based assay; type: single protein; details: dose lower 1e-06 µM, dose upper 500.0 µM
# T1 sequence (whole entry): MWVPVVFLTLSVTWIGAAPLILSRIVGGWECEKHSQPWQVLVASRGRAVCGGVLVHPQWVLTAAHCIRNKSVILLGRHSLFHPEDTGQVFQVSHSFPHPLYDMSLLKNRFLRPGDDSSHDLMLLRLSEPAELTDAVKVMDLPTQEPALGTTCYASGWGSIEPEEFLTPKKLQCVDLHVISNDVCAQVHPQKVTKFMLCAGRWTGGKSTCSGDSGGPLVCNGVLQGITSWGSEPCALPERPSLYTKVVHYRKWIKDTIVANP
# In short: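 PSA inhibition in a biochemical assay. Compounds tested at 100 nM, 1 μM, 10 μM, 100 μM and 500 μM, plus a lower picomolar-level concentration. Compounds with no inhibition across this range were scored not active.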
# [2] = target: T2, Prostate-specific antigen (Homo sapiens, UniProt P07288); assay: Inhibition of recombinant human semen PSA using Mu-HSSKLQAMC as substrate preincubated for 15 mins followed by substrate addition by fluorescence based assay
# T2 sequence (P07288 whole entry): T1 sequence (whole entry)
# Prothrombin = Prothrombin (Homo sapiens, UniProt P00734); assay: Inhibition of thrombin (unknown origin) by fluorescence based assay
# In short: (§1)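 Protease inhibition measured in biochemical enzyme assays, with the result reported as Ki.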
# Neutrophil elastase = target: T3, Neutrophil elastase (Homo sapiens, UniProt P08246); assay: Inhibition of neutrophil elastase (unknown origin) using 7-amino-4-trifluoromethyl-coumarin based peptide as substrate measured for 1 hr by fluorescence based microplate reader assay; in short: as §1
# T3 sequence (P08246 whole entry): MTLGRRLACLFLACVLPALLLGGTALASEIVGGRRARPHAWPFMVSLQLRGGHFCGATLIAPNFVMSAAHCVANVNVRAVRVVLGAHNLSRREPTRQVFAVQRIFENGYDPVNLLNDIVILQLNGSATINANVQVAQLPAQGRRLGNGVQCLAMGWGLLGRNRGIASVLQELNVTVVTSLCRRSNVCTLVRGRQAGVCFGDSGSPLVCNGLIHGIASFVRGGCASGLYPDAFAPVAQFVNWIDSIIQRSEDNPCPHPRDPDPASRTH
# [3] = Stability in DMEM/F-12 medium assessed as compound remaining at 10 uM after 8 hrs by LC-MS/MS analysis; type: physicochemical; details: read-out: Stability
# In short: (§2)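 Compound incubated in DMEM/F12 medium at 37 °C and sampled at 0, 8 and 24 h. Stability reported as percent of compound remaining.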
# [4] = Drug uptake in human HepG2 cells assessed as intracellular concentration per 10^9 cells at 10 uM incubated for 2 hrs by UHPLC-TSQ analysis; type: ADME, cell-based; details: hepg2, 2 h
# In short: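 HepG2 cells exposed to compound. Intracellular amount expressed as nmol per 10^9 cells, n = 4.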
# [5] = Cytotoxicity against human Ect1/E6E7 cells incubated for 1 to 3 hrs by MTT assay; type: toxicity, cell-based; details: time 1-3 hrs
# In short: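 Ect1/E6E7 human ectocervical cells exposed to compound for 1 or 3 h, with viability read by MTT assay. Nonoxynol-9 served as the positive cytotoxic control.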
# [6] = Inhibition of alpha-chymotrypsin (unknown origin) using N-Benzoyl-L-tyrosine ethyl ester as substrate preincubated for 5 mins followed by substrate addition and measured every 1 min for 10 mins by microplate reader assay; parameters: species or system Homo sapiens; in short: as §1
# [7] = Stability in DMEM/F-12 medium assessed as compound remaining at 10 uM after 24 hrs by LC-MS/MS analysis; type: physicochemical; in short: as §2
# [8] = Aqueous solubility of compound incubated for 1 hr by HPLC analysis; type: physicochemical
structure (smiles),measurement,setting,value
CNc1cc(-c2ccc(OC)nc2)nn1C(=O)c1ccc(OC)c(OC)c1,inhibition,[1],inactive
Nc1n[nH]c(-c2cccnc2)n1,inhibition,[1],inactive
COc1cncc(-c2cc(N)n(C(=O)c3ccc(OC)c(OC)c3)n2)c1,inhibition,[1],inactive
COc1ccc(CC(=O)n2nc(-c3cccnc3)nc2N)cc1OC,Ki,[2],308 µM
COc1ccc(-c2cc(N)n(C(=O)c3cc(OC)c(OC)c(OC)c3)n2)cn1,Ki,[2],367 µM
COc1ccc(-c2cc(N)n(C(=O)c3ccc4[nH]cnc4c3)n2)cn1,Ki,Prothrombin,0.411 µM
same,Ki,Neutrophil elastase,1180 µM
same,"remaining at 8 h, 10 µM",[3],~47%
same,Drug uptake,[4],3.41 nmol
same,Activity,[5],Non-Toxic
same,Ki,[6],2.74 µM
same,Stability,[7],Unstable
same,solubility at 1 h,[8],27 µM
COc1ccc(C(=O)n2nc(-c3cccnc3)nc2N)cc1OC,"remaining at 8 h, 10 µM",[3],~4%
same,Stability,[7],Unstable
COc1ccc(C(=O)n2nc(-c3ccncc3)cc2N)cc1OC,Ki,[2],104 µM
COc1ccc(Cn2nc(-c3cccnc3)nc2N)cc1OC,inhibition,[1],inactive
COc1ccc(-c2cc(N(C)C)n(C(=O)c3ccc(OC)c(OC)c3)n2)cn1,inhibition,[1],inactive
